Experimental data gathered from unrelated publications.
pIC50: −log10 of the molar value.
OGT: UDP-N-acetylglucosamine--peptide N-acetylglucosaminyltransferase 110 kDa subunit (OGT, Homo sapiens, UniProt O15294)
OPRD1: Delta-type opioid receptor (OPRD1, Homo sapiens, UniProt P41143)
gag-pol reverse transcriptase: Gag-Pol polyprotein, reverse transcriptase (gag-pol, Human immunodeficiency virus 1, UniProt P03366)
ADRA2A: Alpha-2A adrenergic receptor (ADRA2A, Homo sapiens, UniProt P08913)

| Compound | target | test | system | conditions | pIC50 |
| --- | --- | --- | --- | --- | --- |
| CC[C@H](C)[C@H](NC(=O)[C@H](CO)NC(=O)[C@H](Cc1ccc(O)cc1)NC(=O)[C@H](CCCCN)NC(=O)[C@@H]1CCCN1C(=O)[C@H](CCSC)NC(=O)[C@H](Cc1ccccc1)NC(=O)[C@H](CCSC)NC(=O)[C@@H](NC(=O)[C@@H]1CCCN1)C(C)C)C(=O)N[C@H](C(=O)N[C@@H](Cc1ccccc1)C(=O)O)[C@@H](C)CC | OGT | enzyme activity, inhibitor, fluorescence |  |  | 4.70 |
| Nc1c(S(=O)(=O)O)cc(Nc2ccc(Nc3nc(Cl)nc(Nc4cccc(S(=O)(=O)O)c4)n3)c(S(=O)(=O)O)c2)c2c1C(=O)c1ccccc1C2=O | P2X purinoceptor 2 (P2RX2, Homo sapiens, UniProt Q9UBL9) | calcium signal, antagonist |  |  | 5.72 |
| CNC[C@H](Cc1ccc(O)cc1)N1CCN(CCc2cccc(C)c2)[C@@H](C(C)C)C1 | OPRD1 | cell-free assay |  |  | < 5.00 |
| CC[C@H](C)[C@H](NC(=O)[C@H](CO)NC(=O)[C@H](Cc1ccc(O)cc1)NC(=O)[C@H](CCCCN)NC(=O)[C@@H]1CCCN1C(=O)[C@H](CCSC)NC(=O)[C@H](Cc1ccccc1)NC(=O)[C@H](CCSC)NC(=O)[C@@H](NC(=O)[C@@H]1CCCN1C(=O)[C@H](Cc1ccccc1)NC(=O)[C@H](CC(=O)O)NC(=O)CNC(=O)[C@H](CCCCN)NC(=O)[C@@H](N)CCCCN)C(C)C)C(=O)N[C@H](C(=O)N[C@@H](Cc1ccccc1)C(=O)O)[C@@H](C)CC | OGT | enzyme activity, inhibitor, fluorescence |  |  | 5.28 |
| Cc1cn([C@H]2CC[C@@H](OC(C(=O)O)C(=O)O)C2)c(=O)[nH]c1=O | gag-pol reverse transcriptase | enzyme activity, inhibitor, radiometric |  |  | < 3.19 |
| CC(C)[C@@H]1CN([C@@H](CNCc2ccccc2)C(C)C)CCN1CCc1ccccc1 | OPRD1 | cell-free assay |  |  | < 5.00 |
| CCOC(=O)c1cncn1C(C)c1ccc(C2(C(F)(F)F)N=N2)cc1 (centres unmarked) | 5-hydroxytryptamine receptor 3A (HTR3A, Homo sapiens, UniProt P46098) | ion current, two-electrode voltage clamp |  | oocytes | 5.05 |
| Cc1cc(C)nc(Nc2ncc(C(=O)NCCc3c(C)[nH]c4ccccc34)cn2)c1 | Cytochrome P450 2C19 (CYP2C19, Homo sapiens, UniProt P33261) | enzyme activity, inhibitor | human, liver microsomes |  | 4.96 |
| Cc1c(O)c(O)cc2c1CC=C1[C@@]2(C)CC[C@@]2(C)[C@@H]3C[C@](C)(C(=O)O)CC[C@]3(C)CC[C@]12C | Androgen receptor (AR, Homo sapiens, UniProt P10275) | ligand displacement in cells, radioligand |  |  | 7.24 |
| CNC[C@@H](Cc1ccc(O)cc1)N1CCN(CCC2CC3CCC2C3)CC1 (some centres unmarked) | OPRD1 | cell-free assay |  |  | < 5.00 |
| CCN(CC)C(=O)C1CN2CCc3cc(OC)c(OC)cc3C2CC1OC(C)=O (centres unmarked) | ADRA2A | calcium signal, antagonist |  |  | 6.35 |
| CCCCCCCCC[C@@H]1CC(=O)NCC(=O)N[C@H](Cc2ccc(O)cc2)C(=O)NCC(=O)N[C@@H](Cc2ccccc2)C(=O)O1 | OPRD1 | ligand displacement, radioligand |  |  | 4.42 |
| CC(C)c1ccc(O)c(=O)c(O)c1 | gag-pol reverse transcriptase | enzyme activity, inhibitor, FRET |  |  | 6.51 |
| Cc1cc(/C=C/C#N)cc(C)c1Nc1ccnc(Nc2ccc(C#N)cc2)n1 | gag-pol reverse transcriptase | enzyme activity, inhibitor |  |  | 7.67 |
| CCC[C@H](CN[C@H](CNC)Cc1ccc(O)cc1)NCC1CCC(C)CC1 (some centres unmarked) | OPRD1 | cell-free assay |  |  | < 5.00 |
| CC(C)Cc1ccc([C@H](C)C(=O)O)cc1 | Histone acetyltransferase p300 (EP300, Homo sapiens, UniProt Q09472) | enzyme activity, inhibitor, mobility shift |  |  | ~2.22 |
| CN1CCC(=C2c3ccccc3CCc3sccc32)CC1 | ADRA2A | ligand displacement, radioligand |  |  | 6.24 |
| CCC[C@H](CN[C@H](CNC)Cc1ccc(O)cc1)NCCC1CCCC1 | OPRD1 | cell-free assay |  |  | < 5.00 |
| CC(CCc1ccccc1)NC(C)C(O)c1ccc(O)cc1 (centres unmarked) | ADRA2A | ligand displacement, radioligand |  |  | 5.03 |
| CCC[C@H](CNC)NC[C@H](Cc1ccc(O)cc1)NCCC1CCCC1 | OPRD1 | cell-free assay |  |  | < 5.00 |
